Calls of active or inactive are those of the source. The rule behind the calls is not given here.
What was measured:
[1] = target: T1, Histone-lysine N-methyltransferase SETD7 (Homo sapiens, UniProt Q8WTS6); assay: Inhibition of SET7-mediated methylation of histone H3 after 90 mins by scintillation counting in presence of S-adenosyl-l-[methyl-3H]methionine
T1 sequence (Q8WTS6 whole entry): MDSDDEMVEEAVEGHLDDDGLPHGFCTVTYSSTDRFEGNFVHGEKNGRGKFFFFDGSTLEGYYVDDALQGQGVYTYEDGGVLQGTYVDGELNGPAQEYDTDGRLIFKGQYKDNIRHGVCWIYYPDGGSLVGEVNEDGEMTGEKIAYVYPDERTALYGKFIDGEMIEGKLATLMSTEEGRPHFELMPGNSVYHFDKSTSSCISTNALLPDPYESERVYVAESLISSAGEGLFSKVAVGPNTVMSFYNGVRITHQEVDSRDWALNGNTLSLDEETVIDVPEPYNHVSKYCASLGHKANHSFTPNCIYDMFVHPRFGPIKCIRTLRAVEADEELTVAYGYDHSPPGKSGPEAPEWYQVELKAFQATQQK

[2] = target: T2, Histone-arginine methyltransferase CARM1 (Homo sapiens, UniProt Q86X55); assay: Inhibition of CARM1-mediated methylation of PABP1 after 90 mins by scintillation counting in presence of S-adenosyl-l-[methyl-3H]methionine
T2 sequence (Q86X55 whole entry): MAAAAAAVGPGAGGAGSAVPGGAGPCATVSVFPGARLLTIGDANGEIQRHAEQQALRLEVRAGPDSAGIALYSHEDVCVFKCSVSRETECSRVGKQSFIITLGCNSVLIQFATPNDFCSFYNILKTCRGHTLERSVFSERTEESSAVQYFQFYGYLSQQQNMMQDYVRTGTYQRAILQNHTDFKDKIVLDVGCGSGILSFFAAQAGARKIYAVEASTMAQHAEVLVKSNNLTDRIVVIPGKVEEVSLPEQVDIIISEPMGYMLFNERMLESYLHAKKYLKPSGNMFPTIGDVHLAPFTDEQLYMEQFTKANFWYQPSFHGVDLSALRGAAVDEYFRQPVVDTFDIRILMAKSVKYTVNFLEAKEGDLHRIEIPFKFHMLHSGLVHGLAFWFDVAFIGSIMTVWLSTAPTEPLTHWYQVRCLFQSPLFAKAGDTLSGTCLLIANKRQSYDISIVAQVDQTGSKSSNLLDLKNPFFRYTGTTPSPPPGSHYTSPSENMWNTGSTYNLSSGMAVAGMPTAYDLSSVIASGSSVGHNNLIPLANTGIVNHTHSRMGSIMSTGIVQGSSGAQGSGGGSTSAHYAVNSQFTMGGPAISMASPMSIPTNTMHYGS

[3] = target: Protein arginine N-methyltransferase 1 (Homo sapiens, UniProt Q99873); assay: Inhibition of PRMT1-mediated methylation of NPL3 after 90 mins by scintillation counting in presence of S-adenosyl-l-[methyl-3H]methionine
[4] = target: T3, Histone-arginine methyltransferase CARM1 (Homo sapiens) (UniProt Q86X55); assay: Inhibition of CARM1-mediated methylation of PABP1 at 20 uM after 90 mins by scintillation counting in presence of S-adenosyl-l-[methyl-3H]methionine
T3 sequence (whole entry): T2 sequence (Q86X55 whole entry)
How it was run: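 Recombinant CARM1 with PABP1 substrate in PBS pH 7.4 containing [³H]AdoMet, compound at 20 μM. Incubated 90 min at 30 °C, then SDS-PAGE, PVDF transfer and overnight film fluorography. Substrate bands cut out for scintillation counting.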

Sequence of Protein arginine N-methyltransferase 1 (Q99873 whole entry): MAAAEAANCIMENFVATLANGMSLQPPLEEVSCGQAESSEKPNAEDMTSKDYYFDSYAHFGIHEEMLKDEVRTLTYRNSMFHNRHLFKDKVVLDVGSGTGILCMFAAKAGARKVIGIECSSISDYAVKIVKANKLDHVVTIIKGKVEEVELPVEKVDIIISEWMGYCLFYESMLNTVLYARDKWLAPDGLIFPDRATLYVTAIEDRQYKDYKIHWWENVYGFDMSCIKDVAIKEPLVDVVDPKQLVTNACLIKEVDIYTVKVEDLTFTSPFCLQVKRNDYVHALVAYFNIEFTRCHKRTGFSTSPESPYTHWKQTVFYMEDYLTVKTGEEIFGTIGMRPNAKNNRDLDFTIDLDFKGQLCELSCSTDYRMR

| Structure (SMILES) | IC50 [1] [µM] | IC50 [2] [µM] | IC50 [3] [µM] | inhibition [4] |
| --- | --- | --- | --- | --- |
| O=C1/C(=C/c2ccc(O)c(Br)c2)CN(CCc2ccccc2)C/C1=C\c1ccc(O)c(Br)c1 | > 667 | 14.8 | > 667 | – |
| O=C1/C(=C/c2ccc(O)c(Br)c2)CN(Cc2ccccc2Cl)C/C1=C\c1ccc(O)c(Br)c1 | > 667 | 12.5 | > 667 | – |
| Cc1ccc(CN2C/C(=C\c3ccc(O)c(Br)c3)C(=O)/C(=C/c3ccc(O)c(Br)c3)C2)cc1 | > 333 | 11.9 | > 667 | inactive |
| Cc1ccccc1CN1C/C(=C\c2ccc(O)c(Br)c2)C(=O)/C(=C/c2ccc(O)c(Br)c2)C1 | > 667 | 10.3 | > 667 | – |
| COc1ccc(CN2C/C(=C\c3ccc(O)c(Br)c3)C(=O)/C(=C/c3ccc(O)c(Br)c3)C2)cc1 | – | – | – | inactive |
| O=C1/C(=C/c2ccc(O)c(Br)c2)CN(CCCc2ccccc2)C/C1=C\c1ccc(O)c(Br)c1 | > 667 | 16 | > 667 | inactive |
| COc1cccc(CN2C/C(=C\c3ccc(O)c(Br)c3)C(=O)/C(=C/c3ccc(O)c(Br)c3)C2)c1 | – | – | – | inactive |
| O=C1/C(=C/c2ccc(O)c(Br)c2)CN(Cc2ccc(Cl)cc2)C/C1=C\c1ccc(O)c(Br)c1 | > 600 | 12.2 | > 667 | – |
| COc1ccccc1CN1C/C(=C\c2ccc(O)c(Br)c2)C(=O)/C(=C/c2ccc(O)c(Br)c2)C1 | – | – | – | inactive |
